Results of several laboratories.
Protocols differ between the studies behind these lines.
Organism: Mycobacterium tuberculosis variant bovis BCG
Observed: microbial growth

With COc1ccc(C=CC(=O)c2ccccc2Cl)cc1OC the MIC was 12.5 µg/mL (BCG; 7 days).
For CO[C@H]1/C=C/O[C@@]2(C)Oc3c(C)c(O)c4c(O)c(c(/C=N/N5CCN(C)CC5)c(O)c4c3C2=O)NC(=O)/C(C)=C\C=C\[C@H](C)[C@H](O)[C@@H](C)[C@@H](O)[C@@H](C)[C@H](OC(C)=O)[C@@H]1C, the MIC was less than 0.2 µg/mL (BCG).
With Fc1ccc(COc2ccccc2CNCc2cccnc2)cc1 the MIC was greater than 62.5 µM (ATCC35734 BCG).
O=C(Nc1ccc2c(c1)OC(F)(F)O2)Nc1ccc(Cl)c(C(F)(F)F)c1 gave an MIC of 3 µM (BCG).
COc1ccc(C=CC(=O)c2ccccc2Br)cc1OC gave an MIC of 25 µg/mL (BCG; 7 days).
For CNC(=O)c1cc(Oc2ccc(NC(=O)Nc3ccc(Cl)c(C(F)(F)F)c3)cc2)ccn1, the MIC was 12.5 µM (BCG).
c1ccc(COc2ccccc2CNCc2cccnc2)cc1 gave an MIC of greater than 62.5 µM (ATCC35734 BCG).
COc1ccc(C=CC(=O)c2ccc(Cl)cc2Cl)cc1OC has an MIC of 200 µg/mL (BCG; 7 days).
With Fc1ccc(COc2ccccc2CNCc2ccccc2)cc1 the MIC was greater than 62.5 µM (ATCC35734 BCG).
CO[C@H]1/C=C/O[C@@]2(C)Oc3c(C)c(O)c4c(O)c(c(/C=N/N5CCN(C)CC5)c(O)c4c3C2=O)NC(=O)/C(C)=C\C=C\[C@H](C)[C@H](O)[C@@H](C)[C@@H](O)[C@@H](C)[C@H](OC(C)=O)[C@@H]1C gave an MIC of less than 0.78 µM (BCG; 6 days).
